This is one part of a sample in which hits are shown more often than they occur.
IDH1 mut inh: inhibitors of IDH1 R132H reductase, primary screen, biochemical, plate reader, single point; Isocitrate dehydrogenase [NADP] cytoplasmic (Homo sapiens), O75874; diaphorase/resazurin fluorescence, 60 min; inhibition, % at 10 µM; 70,000 compounds, 0.18% hits; AID 624101, 2012; in the data active = inhibition above about 34%; inconclusive = no clear call, values can overlap the other calls; inactive = below about 11%;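 note: 0% = DMSO and 100% = no enzyme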
Target sequence (O75874 whole entry R132H): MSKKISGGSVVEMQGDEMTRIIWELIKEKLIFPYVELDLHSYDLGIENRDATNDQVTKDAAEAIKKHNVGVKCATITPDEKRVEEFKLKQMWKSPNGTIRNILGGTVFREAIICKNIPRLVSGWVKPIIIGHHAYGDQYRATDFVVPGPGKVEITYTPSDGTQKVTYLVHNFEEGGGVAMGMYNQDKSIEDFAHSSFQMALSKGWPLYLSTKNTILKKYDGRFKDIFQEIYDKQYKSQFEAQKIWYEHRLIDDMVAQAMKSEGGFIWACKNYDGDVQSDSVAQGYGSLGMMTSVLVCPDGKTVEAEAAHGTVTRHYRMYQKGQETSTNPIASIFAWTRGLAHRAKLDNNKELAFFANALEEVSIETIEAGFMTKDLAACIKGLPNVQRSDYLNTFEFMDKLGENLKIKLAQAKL
T cruzi growth-1: T. cruzi intracellular proliferation inhibitors, primary screen, cell-based, beta-gal Tulahuen parasites, NIH3T3 host, luminescence. T. cruzi beta-gal in NIH3T3, GalScreen luminescence, 90 h. inhibition, % at 8.34 µM. 77,000 compounds, 5.9% hits. AID 624255, 2012;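 active = mean inhibition above about 93%, with at least 55% of replicates each passing it, limit read from the data, passing the limit was not always enough; inconclusive = only one of those two conditions holds; inactive = neither condition holds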
GASC1 inh: inhibitors of GASC-1 (KDM4C) histone demethylase, primary screen, biochemical, single concentration HTS; AID 720574, 2013; 96,000 compounds, 0.15% hits; GST-KDM4C 2-372, H3K9me3 peptide, LANCE TR-FRET; Lysine-specific demethylase 4C (Homo sapiens), Q9H3R0; inhibition, % at 12.5 µM;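 active = mean replicate inhibition above about 25%, with at least 55% of replicates also reaching it, limit read from the data, passing the limit was not always enough; inconclusive = only one of those two conditions met; inactive = neither condition met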
Target sequence (Q9H3R0 2-372 limits assumed): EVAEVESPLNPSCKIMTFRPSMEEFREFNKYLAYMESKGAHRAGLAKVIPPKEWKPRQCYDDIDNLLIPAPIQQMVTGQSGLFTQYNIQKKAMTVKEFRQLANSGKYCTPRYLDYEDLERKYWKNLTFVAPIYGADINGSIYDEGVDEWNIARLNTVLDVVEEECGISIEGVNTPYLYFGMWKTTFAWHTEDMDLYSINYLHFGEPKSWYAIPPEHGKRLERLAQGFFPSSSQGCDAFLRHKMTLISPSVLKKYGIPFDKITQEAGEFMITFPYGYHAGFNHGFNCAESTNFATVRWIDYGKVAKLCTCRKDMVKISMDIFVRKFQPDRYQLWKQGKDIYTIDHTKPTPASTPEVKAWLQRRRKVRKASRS
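System – N-terminal GST-fused human GASC-1 (KDM4C) fragment, residues 2-372 · Input – enzyme final amount 10 nM · Technique – LANCE TR-FRET, Eu antibody, ULight-streptavidin, EDTA, ex 340 nm, em 618/671 nm · Medium – HEPES buffer, pH 7.5, plus ascorbate · Incubation – enzyme reaction 30 min, then detection 60 min, both room temperature · Reagent – H3K9me3 peptide with Fe(II)/2OG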
T cruzi growth-2: T. cruzi intracellular proliferation inhibitors, confirmation, cell-based, NIH3T3 host, beta-gal parasite, luminescence, cherry-pick | shares compounds with T cruzi growth-1 | T. cruzi beta-gal in NIH3T3, GalScreen luminescence, 90 h | inhibition, % at 8.35 µM | 5,600 compounds, 72% hits;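 active = mean replicate inhibition above about 95% and at least 55% of replicates individually reaching it, limit read from the data; inconclusive = only one of the two criteria is met; inactive = neither criterion is met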
T cruzi growth-3: inhibitors of intracellular T. cruzi replication, confirmation, NIH3T3 host cells, beta-gal parasites, cherry-pick, set 2 | shares compounds with T cruzi growth-1 | T. cruzi beta-gal in NIH3T3, GalScreen luminescence, 90 h | inhibition, % at 2.09 µM | 5,600 compounds, 21% hits;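 active = mean inhibition above about 95%, with at least 55% of replicates also reaching it, limit read from the data; inconclusive = meets just one of the two conditions; inactive = meets neither condition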;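 note: plate controls were neutral control median for no effect and positive control median for full effect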
3T3 cytotox: cytotoxicity in mouse NIH/3T3 fibroblasts, confirmation, cytotoxicity control for T. cruzi proliferation inhibitor project, cell-based, cherry-pick, single point; shares compounds with T cruzi growth-1; NIH/3T3 viability, CellTiter-Glo ATP luminescence, 90 h; cytotoxicity (signal decrease), % at 8.35 µM; 5,600 compounds, 14% hits;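 active = mean signal decrease across replicates above about 35% based on untreated-well scatter, with enough replicates individually passing, limit read from the data; inconclusive = no rule stated though some were filed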;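 note: 0% = median of neutral control wells and 100% = median of positive control wells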
3T3 cytotox 2: NIH/3T3 fibroblast cytotoxicity, confirmation, cytotoxicity control, cell-based, cherry-pick, single point, set 2 | shares compounds with T cruzi growth-1 | NIH/3T3 viability, CellTiter-Glo ATP luminescence, 90 h | inhibition, % at 24.9 µM | 5,600 compounds, 56% hits | AID 651744, 2012;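 active = mean loss of cell viability signal at or above a set limit, and enough replicates individually reaching it; inconclusive = meets only the mean limit or only the replicate share; inactive = meets neither condition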;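 note: 0% = median of neutral control wells and 100% = median of positive control wells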
Active calls of the source: *; ? = inconclusive; / = not tested or not shown.

SMILES | IDH1 mut inh | T cruzi growth-1 | GASC1 inh | T cruzi growth-2 | T cruzi growth-3 | 3T3 cytotox | 3T3 cytotox 2
CNC[C@H]1OCCCC[C@H](C)Oc2ccc(NS(=O)(=O)c3ccc(C)cc3)cc2C(=O)N([C@@H](C)CO)C[C@@H]1C | 6 | 102* | 7 | -10 | -12 | 1 | 11
COc1ccc(CCO[C@@H]2O[C@H](CO[C@@H]3OC[C@H](O)[C@H](O)[C@H]3O)[C@@H](OC(=O)/C=C/c3ccc(O)c(OC)c3)[C@H](O[C@@H]3O[C@@H](C)[C@H](O)[C@@H](O)[C@H]3O)[C@H]2O)cc1O | 0 | / | / | / | / | / | /
C[C@@H]1CCCCO[C@H](CN(C)C(=O)c2ccccc2)[C@H](C)CN([C@H](C)CO)C(=O)c2cc(NS(=O)(=O)c3ccc(Cl)cc3)ccc2O1 | 0 | 57 | 0 | / | / | / | /
C[C@@H]1CN([C@@H](C)CO)C(=O)c2cc(NC(=O)Cc3cn(C)c4ccccc34)ccc2O[C@@H]1CN(C)Cc1ccc(Cl)c(Cl)c1 | -6 | 84 | -1 | / | / | / | /
N#Cc1ccc(-c2ccc3c(c2)[C@H]2[C@H](CCN2C(=O)c2ccc4c(c2)OCO4)[C@H](CO)N3)cc1 | / | 25 | -3 | / | / | / | /
Cn1c(SCC(=O)Nc2cc(C(F)(F)F)ccc2Cl)nnc1-c1cnccn1 | 0 | / | / | / | / | / | /
CCOC(=O)c1sc(NC(=O)c2cc(-c3ccccn3)nc3ccccc23)c(C(=O)OCC)c1C | 0 | / | / | / | / | / | /
COc1ccccc1C#Cc1ccc2c(c1)O[C@H](CN(C)Cc1ccccc1)[C@H](C)CN([C@H](C)CO)S2(=O)=O | 0 | 121* | 4 | 104* | 87 | -8 | 16
O=C(C[C@H]1CC[C@H]2[C@@H](COC[C@H](O)CN2Cc2ccc(Cl)cc2)O1)Nc1nccs1 | / | 81 | -1 | / | / | / | /
CC1(C)CC(n2c(NCCO)nc3c(c2=O)C2(CCCCC2)Cc2ccccc2-3)CCO1 (configuration not stated) | 1 | / | / | / | / | / | /
O=C(Nc1ccccc1Cl)C1CC(=O)n2ncnc2N1 (configuration not stated) | 0 | / | / | / | / | / | /
Cc1ccccc1S(=O)(=O)N1CCCCN2[C@@H](CO)[C@@H](c3ccc(-c4cccc(F)c4)cc3)[C@@H]2C1 | / | 55 | -5 | / | / | / | /
CO[C@H](CN(C)S(=O)(=O)c1ccc(Cl)cc1)[C@@H](C)CN(Cc1ccccc1Cl)[C@@H](C)CO | 0 | 94 | -1 | / | / | / | /
COc1cc(NC(=O)C2CC=CCC2C(=O)O)ccc1NC(=O)c1ccccc1 (configuration not stated) | 0 | / | / | / | / | / | /
Cc1ccc(S(=O)(=O)Nc2ccc3c(c2)C(=O)N([C@@H](C)CO)C[C@H](C)[C@H](CN(C)C(=O)Nc2cccc4ccccc24)OCCCC[C@H](C)O3)cc1 | / | 105* | 1 | 106* | 84 | -29 | 2
C[C@@H]1CN([C@@H](C)CO)S(=O)(=O)c2ccc(C3=CCCC3)cc2O[C@@H]1CN(C)Cc1ccccc1F | / | 114* | 1 | 99* | 110* | -4 | 104*
C[C@@H]1CCCCO[C@@H](CN(C)Cc2ccc(C(=O)O)cc2)[C@@H](C)CN([C@@H](C)CO)C(=O)c2cc(NC(=O)C3CCCCC3)ccc2O1 | 1 | -2 | 2 | / | / | / | /
C/C=C/c1ccc([C@H]2[C@@H](CO)N3CCCCN(S(=O)(=O)c4cccc(C)c4)C[C@@H]23)cc1 | / | 111* | -1 | 112* | 69 | 10 | 80*
C/C=C/c1cnc2c(c1)C(=O)N([C@@H](C)CO)C[C@H](C)[C@@H](CN(C)Cc1ccccc1F)O2 | 0 | / | -1 | / | / | / | /
O=C(C[C@H]1C[C@H]2c3cc(NC(=O)c4ccc5c(c4)OCO5)ccc3O[C@H]2[C@H](CO)O1)NCc1ccc(Oc2ccccc2)cc1 | -2 | 16 | -1 | / | / | / | /
COc1ccc(C)cc1NC(=O)CNS(=O)(=O)c1ccccc1 | 0 | / | / | / | / | / | /
COC(=O)c1sccc1-c1ccc(-c2ccn(C(=O)c3ccc(Cl)cc3)n2)o1 | -1 | / | / | / | / | / | /
N#C[C@H]1[C@@H](c2ccc(C3=CCCCC3)cc2)[C@H](CO)N1S(=O)(=O)c1ccccc1 | / | 97* | -2 | 97* | 86 | 41* | 100*
C[C@H](CO)N1C[C@H](C)[C@@H](CN(C)C(=O)C2CCCCC2)Oc2cc(C#CC3CC3)ccc2S1(=O)=O | / | ? | -2 | 105* | 71 | 18 | 43*
C[C@@H]1CN([C@H](C)CO)S(=O)(=O)c2ccc(C#CC(C)(C)O)cc2O[C@@H]1CN(C)Cc1ccc(-c2ccccc2)cc1 | / | 125* | 1 | 83 | 110* | 45* | 107*
SMILES | IDH1 mut inh | T cruzi growth-1 | GASC1 inh | T cruzi growth-2 | T cruzi growth-3 | 3T3 cytotox | 3T3 cytotox 2
O=C(O)c1ccc(C(Nc2ccccn2)c2cc(Cl)c3cccnc3c2O)cc1 (configuration not stated) | 0 | / | / | / | / | / | /
Cn1c2c(c(=O)n(C)c1=O)CN(CC1CC1)CN2 | -1 | / | / | / | / | / | /
O=C(CCc1nc(-c2ccccc2F)no1)Nc1ccccc1[N+](=O)[O-] | 0 | / | / | / | / | / | /
COc1ccc(C#Cc2ccc([C@@H]3[C@H](CO)N4CCCCN(C(=O)c5ccncc5)C[C@@H]34)cc2)cc1 | / | 105* | -1 | 88 | 74 | 21 | 104*
Cc1sc2nc(SCC(=O)O)n(-c3ccc(Cl)c(Cl)c3)c(=O)c2c1C | 8 | / | / | / | / | / | /
C[C@@H]1CCCCO[C@H](CN(C)C(=O)Cc2ccccc2)[C@@H](C)CN([C@@H](C)CO)C(=O)c2cc(NC(=O)Nc3ccccc3)ccc2O1 | 1 | 92 | 0 | / | / | / | /
C[C@@H]1CCCCO[C@H](CN(C)C(=O)Nc2ccc(C(F)(F)F)cc2)[C@@H](C)CN([C@H](C)CO)C(=O)c2cc(NC(=O)Nc3ccc(F)cc3)ccc2O1 | 0 | ? | 0 | / | / | / | /
Cn1c2ccccc2c2nnc(SCC(=O)c3ccc(Cl)cc3)nc21 | 0 | / | / | / | / | / | /
O=S(=O)(Cc1ccccc1)N1CCCCN2[C@H](CO)[C@@H](c3ccc(-c4ccccc4)cc3)[C@@H]2C1 | / | 114* | -1 | 102* | 103* | ? | 101*
CCCNC(=O)C[C@H]1CC[C@@H]2[C@H](COC[C@@H](O)CN2Cc2ccccc2F)O1 | / | 97* | -3 | 40 | -11 | 1 | 9
CC1(C)Cc2c(sc3nc(SCC(=O)c4ccc(Cl)cc4)nc(N)c23)CS1 | 0 | / | / | / | / | / | /
C=C[C@@]1(C)C[C@H](O)[C@@H]2[C@@H](OC(O)[C@H]2C)[C@@H]1C(=C)C (some centres not stated) | 0 | / | / | / | / | / | /
N#C[C@@H]1[C@@H](c2ccc(C#CC3CCCCC3)cc2)[C@H](CO)N1C(=O)Cc1ccccn1 | / | 89 | -3 | / | / | / | /
Cc1nc(C(F)(F)F)nc(Sc2cccc(C(F)(F)F)c2)c1C | 0 | / | / | / | / | / | /
CN(C)CC#Cc1ccc([C@H]2[C@@H](CO)N3CCCCN(C(=O)Nc4cc(F)ccc4F)C[C@H]23)cc1 | / | 109* | 5 | 96* | 50 | 21 | 101*
Cc1ccc(S(=O)(=O)N(C)C[C@@H]2Oc3cc(C4=CCCC4)ccc3S(=O)(=O)N([C@H](C)CO)C[C@@H]2C)cc1 | -37 | / | 1 | / | / | / | /

Compound activity from PubChem.
